Experimental data from ChEMBL document CHEMBL1255468 (Antimicrob Agents Chemother, 2010).
Activity calls are given as the source filed them. The calls are words filed in the database; no cut-off is given here.

Assays:
[1] = tested on: Trypanosoma cruzi; assay: Antitrypanosomal activity against Trypanosoma cruzi trypomastigotes assessed as increase in vesicles size near the flagellar pocket at 17 uM after 24 hrs by Transmission electron microscopy; type: functional, organism-based
How it was run: (§1)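 Y-strain bloodstream trypomastigotes (5 × 10^6/ml) were treated for 24 h, washed in PBS, and fixed in 2.5% glutaraldehyde in 0.1 M cacodylate (pH 7.2). They were postfixed with OsO4/ferricyanide/CaCl2, dehydrated in acetone, and embedded in epoxy. Ultrathin sections were stained with uranyl acetate and lead citrate and examined by transmission EM.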

[2] = tested on: Mus musculus; assay: Toxicity in mouse assessed as GPT level in blood at 400 mg/kg, po after 4 days; type: organism-based; parameters: dose 400 mg/kg, route oral; conditions: in vivo, 96 h
How it was run: (§2)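 Uninfected male Swiss mice, 8–10 per group, received by gavage either a single 400 mg/kg dose or 10 doses of 100 mg/kg (vehicle water with 10% Tween-80). GOT, GPT and urea were measured directly in blood with the Reflotron system, and body weight was recorded. Single-dose toxicity was analyzed 4 days after treatment.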

[3] = tested on: Trypanosoma cruzi; assay: Antitrypanosomal activity against Trypanosoma cruzi amastigotes infected in mouse peritoneal macrophages assessed as inhibition of infection at 30 uM after 1-4 days; type: functional, organism-based
How it was run: (§3)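 Swiss mouse peritoneal macrophages (3 × 10^5/well) were plated for 24 h, then infected with Y-strain trypomastigotes (10:1) in DMEM with 10% FCS for 3 h. Free parasites were washed off, and compounds were added at 2.5–30 µM final for 1–4 days. Cells were fixed in Bouin's solution and stained with Giemsa. Percent infection and endocytic index (parasites/100 cells) were counted, and IC50 was derived. Three independent experiments.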

[4] = tested on: Trypanosoma cruzi; assay: Antitrypanosomal activity against Trypanosoma cruzi infected in mouse assessed as decrease in parasitemia in blood at 100 mg/kg, po after 6 days post infection; type: functional
How it was run: (§4)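 Male Swiss mice, 8–10 per group, infected i.p. with 10^4 bloodstream trypomastigotes. From dpi 6, mice received 10 consecutive daily gavage doses of 100 mg/kg in water with 10% Tween-80. Parasitemia was read daily on dpi 6–21 by the Pizzi-Brener method. Mortality was noted daily, and %CM at 40 dpi and M50 were calculated.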

[5] = tested on: Trypanosoma cruzi; assay: Antitrypanosomal activity against Trypanosoma cruzi infected in mouse assessed as reduction in inflammatory foci in cardiac muscle at 100 mg/kg, po after 6 days post infection; type: functional, organism-based; parameters: dose 100 mg/kg; conditions: Muscle tissue
How it was run: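 Infected mice were dosed by gavage at 100 mg/kg daily for 10 days from dpi 6. Two mice per group were euthanized at 14 dpi. Paraffin heart sections were stained with hematoxylin-eosin. Under a 40× objective, parasite nests and inflammatory foci (≥10 mononuclear cells) were counted per mm2 over 30 fields.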

[6] = tested on: Mus musculus; assay: Toxicity in mouse assessed as GOT level in blood at 400 mg/kg, po after 4 days; type: organism-based; parameters: dose 400 mg/kg, route oral; conditions: in vivo, 96 h; how it was run: as §2
[7] = tested on: Trypanosoma cruzi; assay: Antitrypanosomal activity against Trypanosoma cruzi Y infected in mouse assessed as decrease in mouse mortality at 200 mg/kg, po upto 40 days post infection; type: functional, organism-based; parameters: dose 200 mg/kg
How it was run: (§5)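 Male Swiss mice (6–8 weeks, 18–20 g), 8–10 per group, infected i.p. with 10^4 bloodstream trypomastigotes (Y strain). On dpi 5, a single 200 mg/kg oral gavage dose was given in water with 10% Tween-80. Parasitemia was counted daily from dpi 6 to 21 by the Pizzi-Brener method. Body weight was recorded weekly. Mortality was recorded daily, and cumulative mortality at 40 dpi and M50 were calculated.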

[8] = tested on: Trypanosoma cruzi; assay: Antitrypanosomal activity against Trypanosoma cruzi trypomastigotes assessed as alteration in autophagosome-like structure formation at 17 uM after 24 hrs by Transmission electron microscopy; type: functional, organism-based; how it was run: as §1
[9] = tested on: Trypanosoma cruzi; assay: Antitrypanosomal activity against Trypanosoma cruzi amastigotes infected in mouse peritoneal macrophages assessed as endocytic index at 30 uM after 1-4 days; type: functional, organism-based; how it was run: as §3
[10] = Cytotoxicity against swiss mouse HMC after 48 hrs by MTT assay; conditions: read-out: LC50
How it was run: (§6)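 Uninfected host cells were exposed to compounds at 37°C for 2 days, with compound stocks in DMSO. Cells were Swiss mouse peritoneal macrophages or primary mouse embryo heart muscle cells (18-day embryos, trypsin/collagenase dissociated, gelatin-coated coverslips, DMEM with horse and fetal calf sera, chicken embryo extract). Viability was read by MTT at 490 nm to give LC50.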

[11] = tested on: Trypanosoma cruzi; assay: Antitrypanosomal activity against Trypanosoma cruzi amastigotes infected in mouse embryo heart muscle cells assessed as endocytic index at 40 uM; type: functional, organism-based
How it was run: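 Mouse embryo heart muscle cells (10^5/well) were plated on gelatin-coated coverslips and infected after 24 h with trypomastigotes at 10:1 parasite/host cell. After another 24 h, cultures were washed and exposed to compounds at 10–40 µM final. At intervals, cells were fixed in Bouin's solution and stained with Giemsa. Percent infection and endocytic index (parasites/100 cells) were counted, and IC50 was derived.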

[12] = tested on: Trypanosoma cruzi; assay: Antitrypanosomal activity against Trypanosoma cruzi Y infected in mouse assessed as decrease in parasitemia in blood at 200 mg/kg, po upto 40 days post infection; type: functional; parameters: scale not given: the % may be the effect or the level left; how it was run: as §5
[13] = tested on: Trypanosoma cruzi; assay: Antitrypanosomal activity against Trypanosoma cruzi trypomastigotes assessed as parasite body rounding at 17 uM after 24 hrs by scanning electron microscopy; type: functional, organism-based
How it was run: (§7)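 Trypomastigotes (5 × 10^6/ml) were treated for 24 h and adhered to poly-L-lysine coverslips. They were fixed in 2.5% glutaraldehyde in 0.1 M cacodylate (pH 7.2) for 40 min and postfixed for 30 min in 1% OsO4, 0.8% ferricyanide and 2.5 mM CaCl2. Samples were acetone-dehydrated, critical-point dried, gold-coated (20 nm) and examined by scanning EM.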

[14] = tested on: Mus musculus; assay: Toxicity in mouse assessed as body weight at 400 mg/kg, po after 4 days; type: organism-based; parameters: dose 400 mg/kg, route oral; conditions: in vivo, 96 h; how it was run: as §2
[15] = tested on: Mus musculus; assay: Toxicity in mouse assessed as urea level in blood at 400 mg/kg, po after 4 days; type: organism-based; parameters: dose 400 mg/kg, route oral; conditions: in vivo, 96 h; how it was run: as §2
[16] = Cytotoxicity against Swiss mouse peritoneal macrophages after 48 hrs by MTT assay; type: cell-based, Peritoneal macrophage cell; conditions: read-out: LC50; how it was run: as §6
[17] = tested on: Trypanosoma cruzi; assay: Antitrypanosomal activity against Trypanosoma cruzi infected in mouse assessed as decrease in mortality rate at 100 mg/kg, po after 6 days post infection; type: functional, organism-based; parameters: dose 100 mg/kg; how it was run: as §4
[18] = tested on: Trypanosoma cruzi; assay: Antitrypanosomal activity against Trypanosoma cruzi amastigotes infected in mouse peritoneal macrophages assessed as inhibition of infection after 1 day; type: functional, organism-based; conditions: 24 h; how it was run: as §3
[19] = tested on: Trypanosoma cruzi; assay: Antitrypanosomal activity against Trypanosoma cruzi trypomastigotes assessed as shrinkage of cell surface and body at 11.6 uM after 24 hrs by scanning electron microscopy; type: functional, organism-based; how it was run: as §7
[20] = tested on: Trypanosoma cruzi; assay: Antitrypanosomal activity against Trypanosoma cruzi amastigotes infected in mouse peritoneal macrophages assessed as endocytic index after 1 day; type: functional, organism-based; conditions: 24 h; how it was run: as §3
[21] = tested on: Trypanosoma cruzi; assay: Antitrypanosomal activity against Trypanosoma cruzi amastigotes infected in mouse peritoneal macrophages assessed as inhibition of infection after 2 day; type: functional, organism-based; conditions: 48 h; how it was run: as §3
[22] = tested on: Trypanosoma cruzi; assay: Antitrypanosomal activity against Trypanosoma cruzi amastigotes infected in mouse peritoneal macrophages assessed as endocytic index after 3 day; type: functional, organism-based; conditions: 72 h; how it was run: as §3
[23] = tested on: Trypanosoma cruzi; assay: Antitrypanosomal activity against Trypanosoma cruzi trypomastigotes assessed as shortening of flagellum at 11.6 uM after 24 hrs by scanning electron microscopy; type: functional, organism-based; how it was run: as §7
[24] = tested on: Trypanosoma cruzi; assay: Antitrypanosomal activity against Trypanosoma cruzi amastigotes infected in mouse peritoneal macrophages assessed as endocytic index after 4 day; type: functional, organism-based; conditions: 96 h; how it was run: as §3
[25] = tested on: Trypanosoma cruzi; assay: Antitrypanosomal activity against Trypanosoma cruzi amastigotes infected in mouse peritoneal macrophages assessed as endocytic index after 2 day; type: functional, organism-based; conditions: 48 h; how it was run: as §3
[26] = Selectivity index, ratio of LC50 for mouse peritoneal macrophages to IC50 for inhibition of Trypanosoma cruzi amastigotes
How it was run: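 SI = LC50/IC50 in peritoneal macrophages. LC50 came from the 2-day MTT assay on uninfected macrophages. Cells were Bouin-fixed and Giemsa-stained, and endocytic index (parasites/100 cells) was counted. Three independent experiments.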

[27] = tested on: Trypanosoma cruzi; assay: Antitrypanosomal activity against Trypanosoma cruzi amastigotes infected in mouse peritoneal macrophages assessed as inhibition of infection after 4 day; type: functional, organism-based; conditions: 96 h; how it was run: as §3
[28] = tested on: Trypanosoma cruzi; assay: Antitrypanosomal activity against Trypanosoma cruzi amastigotes infected in mouse peritoneal macrophages assessed as inhibition of infection after 3 day; type: functional, organism-based; conditions: 72 h; how it was run: as §3
[29] = tested on: Trypanosoma cruzi; assay: Antitrypanosomal activity against Trypanosoma cruzi Y infected in mouse assessed as decrease in mouse mortality at 200 mg/kg, po after 20 days post infection; type: functional, organism-based; parameters: dose 200 mg/kg; how it was run: as §5

SMILES	Activity [2] [U/L]	Activity [5]	Activity [6] [U/L]	Activity [7]	CC50 at 48 h [10] [µM]	Activity [11]	Activity [12]	Activity [14] [g]	Activity [15] [mg/dL]	CC50 at 48 h [16] [µM]	Activity [17]	further results
Cn1c([N+](=O)[O-])cnc1-c1nnc(N/N=C\c2ccc(Br)cc2)s1	27.9	Active	118	Active	> 120	inactive	60%	25.2	62.7	> 60	Active	Activity [1]: Active; Activity [3]: inactive; Activity [4]: inactive; Activity [8]: Active; Activity [9]: inactive; Activity [13]: Active
Cn1c([N+](=O)[O-])cnc1-c1nnc(N/N=C\c2ccc(Cl)cc2)s1				inactive			inactive					
Cn1c([N+](=O)[O-])cnc1-c1nnc(N/N=C\c2ccc(O)cc2)s1	24.4	Active	76.6	Active	> 240	inactive	50%	25.5	58.6	> 100	inactive	IC50 [18]: 7.1 µM; Activity [19]: Active; IC50 [20]: 5 µM; IC50 [21]: 6 µM; IC50 [22]: 3.2 µM; Activity [23]: Active; inhibition in vivo at 100 mg/kg ([4]; 144 h): 46%; IC50 [24]: 1.3 µM; IC50 [25]: 2.9 µM; Ratio LC50/IC50 [26]: >41; IC50 [27]: 1.7 µM; IC50 [28]: 6.2 µM
Cn1c([N+](=O)[O-])cnc1-c1nnc(N/N=C\c2ccc([N+](=O)[O-])cc2)s1							Active					Activity [29]: inactive
